Measured values taken from ChEMBL document CHEMBL1122005, “Quantitative structure-activity relationships of aromatic esters of 1-methyl-4-piperidinol as analgesics” (1982).
Active and inactive are the calls of the source. No cut-off for these calls is given here.

Organism: Mus musculus
Assay: Relative Analgesic activity of compound to the N-substituted normeperidine assayed by the mouse hotplate method
Type: functional

| Structure (SMILES) | Relative activity |
| --- | --- |
| Oc1ccc2c3c1O[C@H]1[C@@H](O)C=CC4(CC2)CN(C/C=C/c2ccccc2)CCC314 (some centres undefined) | <0.1 |
| CCOC(=O)C1(c2ccccc2)CCN(Cc2ccccc2)CC1 | <0.5 |
| CCOC(=O)C1(c2ccccc2)CCN(CCc2ccccc2)CC1 [PHENERIDINE] | 2.6 |
| CCOC(=O)C1(c2ccccc2)CCN(CC)CC1 | 0.5 |
| CCOC(=O)C1(c2ccccc2)CCN(CCCCc2ccccc2)CC1 | 2.8 |
| CCOC(=O)C1(c2ccccc2)CCN(C/C=C/c2ccccc2)CC1 | 40 |
| Oc1ccc2c3c1O[C@H]1[C@@H](O)C=CC4(CC2)CN(CCCCc2ccccc2)CCC314 (some centres undefined) | 0.3 |

Organism: Mus musculus
Assay: Analgesic activity of compound assayed by the mouse hotplate method was determined as log(1/C); Inactive
Type: functional, organism-based

| Structure (SMILES) | Log 1/C |
| --- | --- |
| CN1CCC(OC(=O)c2ccccc2C#N)CC1 | inactive |
| CN1CCC(OC(=O)c2ccc(I)cc2)CC1 | inactive |
| CN1CCC(OC(=O)c2cc(I)cc(I)c2I)CC1 | inactive |
| Cc1cccc(C(=O)OC2CCN(C)CC2)c1 | inactive |

Organism: Mus musculus
Assay: Analgesic activity of compound assayed by the mouse hotplate method was determined as log(1/C); Activity observed in 4-5 out of 10 mice tested
Type: functional
Summary of the method: (§1)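 Mouse hot-plate test. Compounds were given subcutaneously as water-soluble HCl salts. The ED50 is expressed in mmol/kg, and potency is given as log(1/C), where C is the ED50 in mmol/kg.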

| Structure (SMILES) | Log 1/C |
| --- | --- |
| CCc1ccccc1C(=O)OC1CCN(C)CC1 | 1.15 |
| CCOc1ccccc1C(=O)OC1CCN(C)CC1 | 1.18 |
| CN1CCC(OC(=O)c2ccccc2-c2ccccc2)CC1 | 1.52 |
| Cc1ccc(C(=O)OC2CCN(C)CC2)cc1C | 1.15 |
| CN1CCC(OC(=O)c2ccccc2Oc2ccccc2)CC1 | 1.24 |
| CN1CCC(OC(=O)c2ccccc2CCc2ccccc2)CC1 | 0.86 |

Organism: Mus musculus
Assay: Analgesic activity of compound assayed by the mouse hotplate method was determined
Type: functional
Summary of the method: as §1

| Structure (SMILES) | Log 1/C |
| --- | --- |
| Cc1[nH]c(C)c(C(=O)OC2CCN(C)CC2)c1C | 1.87 |

Organism: Mus musculus
Assay: Relative Analgesic activity of compound to the N-methyl homologue assayed by the mouse hotplate method
Type: functional

| Structure (SMILES) | Relative activity |
| --- | --- |
| Cc1[nH]c(C)c(C(=O)OC2CCN(Cc3ccccc3)CC2)c1C | 0.8 |
| Oc1ccc2c3c1O[C@H]1[C@@H](O)C=CC4(CC2)CN(Cc2ccccc2)CCC314 (some centres undefined) | <0.1 |
| CN1CCC23c4c5ccc(O)c4O[C@H]2[C@@H](O)C=CC3(CC5)C1 (some centres undefined) | 1 |
| CCOC(=O)C1(c2ccccc2)CCN(C)CC1 [MEPERIDINE] | 1 |
| Oc1ccc2c3c1O[C@H]1[C@@H](O)C=CC4(CC2)CN(CCc2ccccc2)CCC314 (some centres undefined) | 6 |
| Cc1[nH]c(C)c(C(=O)OC2CCN(CCc3ccccc3)CC2)c1C | 0.3 |
| CCN1CCC(OC(=O)c2c(C)[nH]c(C)c2C)CC1 | 0.5 |
| Cc1[nH]c(C)c(C(=O)OC2CCN(C)CC2)c1C | 1 |
| CCN1CCC23c4c5ccc(O)c4O[C@H]2[C@@H](O)C=CC3(CC5)C1 (some centres undefined) | <0.1 |

Organism: Mus musculus
Assay: Analgesic activity of compound assayed by the mouse hotplate method was determined as ED50.
Type: functional
Summary of the method: as §1

| Structure (SMILES) | ED50 [mg/kg] |
| --- | --- |
| Cc1[nH]c(C)c(C(=O)OC2CCN(Cc3ccccc3)CC2)c1C | 6.3 |
| Cc1[nH]c(C)c(C(=O)OC2CCN(CCc3ccccc3)CC2)c1C | 20 |
| CCN1CCC(OC(=O)c2c(C)[nH]c(C)c2C)CC1 | 10.4 |
| Cc1[nH]c(C)c(C(=O)OC2CCN(C)CC2)c1C | 4.9 |

Organism: Mus musculus
Assay: Analgesic activity assayed with the mouse hotplate method
Type: functional
Summary of the method: as §1

| Structure (SMILES) | Log 1/C |
| --- | --- |
| CN1CCC(OC(=O)c2ccccc2Cc2ccccc2)CC1 | 1.28 |
| CN1CCC(OC(=O)c2ccc(C(C)(C)C)cc2)CC1 | 1.13 |
| COc1cc(OC)cc(C(=O)OC2CCN(C)CC2)c1 | 1.53 |
| CN1CCC(OC(=O)c2ccc3c(c2)OCO3)CC1 | 1.61 |
| CN1CCC(OC(=O)c2ccc(Cl)c(Cl)c2)CC1 | 1.08 |
| Cc1cccc(C)c1C(=O)OC1CCN(C)CC1 | 1.27 |
| CN1CCC(OC(=O)c2ccccc2Cl)CC1 | 1.25 |
| CN1CCC(OC(=O)c2ccccc2[N+](=O)[O-])CC1 | 1.48 |
| CN1CCC(OC(=O)c2ccc(Cl)cc2)CC1 | 1.11 |
| Cc1ccc(C(=O)OC2CCN(C)CC2)cc1 | 1.17 |
| COc1ccc(C(=O)OC2CCN(C)CC2)cc1OC | 1.91 |
| CN1CCC(OC(=O)c2ccccc2C(F)(F)F)CC1 | 1.49 |
| Cc1ccc(C)c(C(=O)OC2CCN(C)CC2)c1 | 1.36 |
| CN1CCC(OC(=O)c2ccccc2Br)CC1 | 1.21 |
| CN1CCC(OC(=O)c2ccc(C#N)cc2)CC1 | 1.65 |
| Cc1ccccc1C(=O)OC1CCN(C)CC1 | 1.48 |
| CN1CCC(OC(=O)c2ccc([N+](=O)[O-])cc2)CC1 | 1.14 |
| COc1ccc(C(=O)OC2CCN(C)CC2)cc1 | 1.43 |
| COc1cc(C(=O)OC2CCN(C)CC2)ccc1C | 1.4 |

| Structure (SMILES) | Log 1/C |
| --- | --- |
| COc1cccc(C(=O)OC2CCN(C)CC2)c1 | 1.67 |
| CN1CCC(OC(=O)c2cccc(O)c2)CC1 | 1.21 |
| CN1CCC(OC(=O)c2ccccc2)CC1 | 1.43 |
| Cc1cc(C)c(C(=O)OC2CCN(C)CC2)c(C)c1 | 1.55 |
| Cc1ccc(C(=O)OC2CCN(C)CC2)cc1F | 1.32 |
| COc1cccc(C(=O)OC2CCN(C)CC2)c1OC | 1.55 |
| CN1CCC(OC(=O)c2ccccc2F)CC1 | 1.41 |
| CCOc1ccc(C(=O)OC2CCN(C)CC2)cc1 | 1.72 |
| CN1CCC(OC(=O)c2ccc(-c3ccccc3)cc2)CC1 | 0.85 |
| Cc1cc(C)cc(C(=O)OC2CCN(C)CC2)c1 | 1.07 |
| CN1CCC(OC(=O)c2ccc(F)cc2)CC1 | 1.38 |
| CCCCOc1ccc(C(=O)OC2CCN(C)CC2)cc1 | 1.58 |
| COc1cccc(OC)c1C(=O)OC1CCN(C)CC1 | 0.63 |
| CN1CCC(OC(=O)c2cccc(C#N)c2)CC1 | 1.39 |
| COc1ccccc1C(=O)OC1CCN(C)CC1 | 1.43 |
| CN1CCC(OC(=O)c2cccc(F)c2)CC1 | 1.26 |
| COc1cc(OC)c(C(=O)OC2CCN(C)CC2)c(OC)c1 | 1.47 |
| COc1cc(C(=O)OC2CCN(C)CC2)cc(OC)c1OC | 1.35 |
| Cc1cc(C)c(C(=O)OC2CCN(C)CC2)cc1C | 1.17 |
